Results from paper PMC4240344 (Bioconjugate Chemistry, 2014).

Experiments:
[1] = system: integrin αvβ3/αvβ5 in xenografted U87MG glioma and human colon cancer tissues; assay: Tumor tissue staining: blocking and RGD-specificity experiments; details: 100 μM; for Staining of tumor tissues (RGD specificity): xenografted U87MG glioma and human colon cancer tissues, same conditions
How it was run: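 Sections were frozen, acetone-fixed U87MG xenograft slices (5 μm) or deparaffinized, rehydrated human colon cancer slides. They were blocked with 10% goat serum (30 min, 37 °C), then incubated with 100 μM test compound for 1 h at RT, with or without 10 mM c(RGDfK)2 as blocker. After three PBS washes and DAPI mounting, ≥15 random fields per section were scored. Fluorescent area was given as % of total, mean ± standard deviation.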

[2] = system: integrin αvβ3/αvβ5 in xenografted U87MG glioma tissues; parameters: species or system human; details: xenografted U87MG glioma slices, 1 h incubation, tested at 0.1-100 μM
How it was run: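 U87MG xenografts were snap-frozen in OCT and cut into 5 μm slices. Slices were fixed in ice-cold acetone for 10 min and air-dried for 20 min, then incubated for 1 h with test compound at 0.1, 1.0, 10, 20, 50 or 100 μM. After three PBS washes and DAPI mounting, images were taken at 200× with equal exposure. Fluorescent area was given as % of total area against concentration.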

[3] = system: integrin αvβ3/αvβ5 in human carcinoma tissues; assay: Tumor tissue staining, concentration dependence, human carcinoma tissues
How it was run: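 Human colon, squamous cell lung and gastric carcinoma slices (5 μm) were deparaffinized in xylene and rehydrated through graded alcohols. They were stained for 1 h with test compound at […], PBS-washed three times and mounted with DAPI medium. Images at 200× with equal exposure and equal brightness/contrast adjustment. Positive staining area was expressed as % of total area and plotted against concentration.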

[4] = system: integrin αvβ3/αvβ5 in xenografted U87MG glioma tissues; parameters: species or system human; details: peptide 100 μM, antibody 2.5 μg/mL, 5-120 min
How it was run: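 Frozen 5 μm slices of U87MG xenograft were fixed in ice-cold acetone for 10 min and air-dried at RT. They were incubated with 100 μM test compound at RT for 5, 15, 30, 60, 90 or 120 min, PBS-washed three times and mounted with DAPI medium. The antibody arm used 10% goat serum (30 min, 37 °C), then rabbit anti-integrin β3 (2.5 μg/mL) for the same times, then Cy3 goat anti-rabbit (1:100, 1 h). Images at 200× with equal exposure; positive area as % of total plotted against time.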

[5] = system: integrin αvβ3/αvβ5 in human carcinoma tissues; assay: Tumor tissue staining kinetics, time dependence, human carcinoma tissues; details: 50 μM, 5-90 min

Substance | Staining of tumor tissues (RGD specificity) [1] | Concentration range in which tissues were well stained [2] | Minimal concentration for positive staining of colon carcinoma ([3]; human colon carcinoma slices, 1 h incubation, tested at 1-50 μM) | Staining of gastric carcinoma tissue ([3]; human gastric carcinoma tissue, 1-50 μM) | Concentration needed to achieve adequate fluorescence staining ([3]; human squamous cell lung cancer tissues, 1 h incubation) | Incubation time to achieve maximal fluorescent intensity [4] | Incubation time for positive staining of colon cancer tissues [5] | Staining of xenografted U87MG glioma tissues in the absence of blocker ([1]; 1 h, room temperature)
FITC-PEG4-E[PEG4-c(RGDfK)]2 (bicyclic or more) [FITC-3P-RGD2] | positively stained | – | – | – | – | – | – | –
FITC-E[c(RGDfK)]2 (bicyclic or more) [FITC-RGD2] | positively stained | – | – | – | – | – | – | –
FITC-Glu[cyclo[Arg-Gly-Asp-D-Phe-Lys(SAA-PEG2-(1,2,3-triazole)-1-yl-4-methylamide)]]2 (bicyclic or more) [FITC-Galacto-RGD2] | positively stained | 10 to 100 µM | ~5 µM | little staining | > 25 µM | ≤ 30 min | ≤ 15 min | successfully stained
